{"source": "ChEMBL document CHEMBL3784931", "about": "“Synthesis and evaluation of novel angiotensin II receptor 1 antagonists as anti-hypertension drugs” (Bioorg Med Chem, 2016)", "key": {"[1]": {"test": "Acute toxicity in ICR mouse assessed as mortality at 1600 mg/kg, ig administered daily for 2 weeks measured during compound dosing", "format": "organism-based", "settings": "in vivo, po", "method_in_brief": "(§1)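 ICR mice, sixty in total, half male and half female, 20 ± 2 g. Intragastric dosing at 1200, 1600, 2133.3, 2844.40, 5056.79 or 6742.38 mg/kg. Animals watched daily over two weeks for survival and physiological abnormalities or untoward reactions. Percent mortality recorded per dose group.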"}, "Mus musculus [2]": {"test_system": "Mus musculus", "test": "Acute toxicity in ICR mouse assessed as skin changes at 1200 mg/kg, ig administered daily for 2 weeks measured during compound dosing", "format": "organism-based", "settings": "in vivo, po, 336 h", "method_in_brief": "as §1"}, "Mus musculus [3]": {"test_system": "Mus musculus", "test": "Acute toxicity in ICR mouse assessed as hyperthyroidism at 1600 to 6742.38 mg/kg, ig administered daily for 2 weeks measured 5 hrs post last dose", "format": "organism-based", "settings": "in vivo, po", "method_in_brief": "as §1"}, "[4]": {"test": "Cmax in Wistar rat kidney at 10 mg/kg, po after 0.5 to 72 hrs by HPLC analysis", "format": "ADME, organism-based", "design": "dose 10 mg/kg, route oral", "method_in_brief": "(§2)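 Wistar rats were dosed orally and killed by abdominal aorta transection at 0.5, 1, 2, 4, 6, 8, 12, 24, 48 and 72 h. Organs were excised at once, minced and homogenized at 4 °C in normal saline to a 25% (w/v) homogenate. After spinning at 3000 × g, 4 °C, 10 min, supernatants were analysed by HPLC. Values are mean ± SEM, n = 5 per point.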"}, "[5]": {"test": "Terminal half life in Wistar rat plasma at 10 mg/kg, po after 0.5 to 72 hrs by HPLC analysis", "format": "ADME, organism-based", "settings": "read-out: beta t1/2 (converted)", "method_in_brief": "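Wistar rats got an oral dose. Venous blood (0.5 mL) was taken predose and at 0.5, 1, 2, 4, 6, 8, 12, 24, 48 and 72 h, and plasma was spun 4000 × g, 4 °C, 10 min. Samples with internal standard were acetonitrile-precipitated, filtered and run on C18 reverse-phase HPLC with UV detection. Calibration used weighted regression of peak height ratio.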"}, "Lung": {"test_system": "Lung", "test": "AUC (0 to 72 hrs) in Wistar rat lung at 10 mg/kg, po by HPLC analysis", "format": "ADME, organism-based", "design": "dose 10 mg/kg, time < 72 hr, route oral", "settings": "in vivo", "method_in_brief": "as §2"}, "[6]": {"test": "Acute toxicity in ICR mouse assessed as mortality administered intragastrically daily for 2 weeks measured during compound dosing", "format": "organism-based", "settings": "in vivo, po", "method_in_brief": "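Sixty normal ICR mice (half male, half female, 20 ± 2 g) given intragastric doses of 1200, 1600, 2133.3, 2844.40, 5056.79 and 6742.38 mg/kg. Survival checked daily for two weeks.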"}, "Mus musculus [7]": {"test_system": "Mus musculus", "test": "Acute toxicity in ICR mouse assessed as pathological changes in organs and tissues at 1200 to 6742.38, ig administered daily for 2 weeks measured on 15th day", "format": "organism-based", "settings": "in vivo, po, 336 h", "method_in_brief": "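ICR mice of both sexes (20 ± 2 g) dosed intragastrically at 1200–6742.38 mg/kg and observed for two weeks. Surviving mice then dissected and examined with the naked eye.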"}, "Rattus norvegicus [8]": {"test_system": "Rattus norvegicus", "test": "Effect on heart rate in spontaneous hypertensive rat model at 10 and 15 mg/kg, po", "format": "ADME, organism-based", "settings": "in vivo"}, "[9]": {"test": "Tmax in Wistar rat heart at 10 mg/kg, po after 0.5 to 72 hrs by HPLC analysis", "format": "ADME, organism-based", "method_in_brief": "as §2"}, "Liver": {"test_system": "Liver", "test": "AUC (0 to 72 hrs) in Wistar rat liver at 10 mg/kg, po by HPLC analysis", "format": "ADME, organism-based", "design": "time < 72 hr, dose 10 mg/kg, route oral", "settings": "in vivo", "method_in_brief": "as §2"}, "[10]": {"test": "Terminal half life in Wistar rat spleen at 10 mg/kg, po after 0.5 to 72 hrs by HPLC analysis", "format": "ADME, organism-based", "settings": "read-out: beta t1/2 (converted)", "method_in_brief": "as §2"}, "Rattus norvegicus [11]": {"test_system": "Rattus norvegicus", "test": "Antihypertensive activity in spontaneous hypertensive rat model assessed as mean blood pressure at 10 mg/kg, po administered for 2 hrs", "format": "functional", "method_in_brief": "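Male SHRs were randomized, n = 6 per group. Compound was suspended in DMSO/oleic acid (1:4) and given by oral gavage; vehicle controls got the same volume of solvent. SBP and DBP were recorded in conscious animals by noninvasive tail-artery manometry. MBP = (SBP − DBP)/3 + DBP. Data are mean ± SEM, with p < 0.05 taken as significant.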"}, "[12]": {"test": "Elimination rate constant in Wistar rat stomach at 10 mg/kg, po after 0.5 to 72 hrs by HPLC analysis", "format": "ADME, organism-based", "method_in_brief": "as §2"}, "[13]": {"test": "Elimination rate constant in Wistar rat lung at 10 mg/kg, po after 0.5 to 72 hrs by HPLC analysis", "format": "ADME, organism-based", "method_in_brief": "as §2"}, "Mus musculus [14]": {"test_system": "Mus musculus", "test": "Acute toxicity in ICR mouse assessed as aggressiveness at 1200 mg/kg, ig administered daily for 2 weeks measured during compound dosing", "format": "organism-based", "settings": "in vivo, po, 336 h", "method_in_brief": "as §1"}, "Mus musculus [15]": {"test_system": "Mus musculus", "test": "Acute toxicity in ICR mouse assessed as obvious untoward reaction at 1200 to 6742.38, ig administered daily for 2 weeks during compound dosing", "format": "organism-based", "settings": "in vivo, po, 336 h", "method_in_brief": "as §1"}, "[16]": {"test": "Acute toxicity in ICR mouse assessed as mortality at 6742.38 mg/kg, ig administered daily for 2 weeks measured during compound dosing", "format": "organism-based", "settings": "in vivo, po", "method_in_brief": "as §1"}, "[17]": {"test": "Terminal half life in Wistar rat heart at 10 mg/kg, po after 0.5 to 72 hrs by HPLC analysis", "format": "ADME, organism-based", "settings": "read-out: beta t1/2 (converted)", "method_in_brief": "as §2"}, "[18]": {"test": "Cmax in Wistar rat spleen at 10 mg/kg, po after 0.5 to 72 hrs by HPLC analysis", "format": "ADME, organism-based", "design": "dose 10 mg/kg, route oral", "method_in_brief": "as §2"}, "[19]": {"test": "Tmax in Wistar rat spleen at 10 mg/kg, po after 0.5 to 72 hrs by HPLC analysis", "format": "ADME, organism-based", "method_in_brief": "as §2"}, "[20]": {"test": "Elimination rate constant in Wistar rat heart at 10 mg/kg, po after 0.5 to 72 hrs by HPLC analysis", "format": "ADME, organism-based", "method_in_brief": "as §2"}, "[21]": {"biological_target": "T1, Type-1 angiotensin II receptor A (Rattus norvegicus, UniProt P25095)", "T1 sequence (P25095 whole entry)": "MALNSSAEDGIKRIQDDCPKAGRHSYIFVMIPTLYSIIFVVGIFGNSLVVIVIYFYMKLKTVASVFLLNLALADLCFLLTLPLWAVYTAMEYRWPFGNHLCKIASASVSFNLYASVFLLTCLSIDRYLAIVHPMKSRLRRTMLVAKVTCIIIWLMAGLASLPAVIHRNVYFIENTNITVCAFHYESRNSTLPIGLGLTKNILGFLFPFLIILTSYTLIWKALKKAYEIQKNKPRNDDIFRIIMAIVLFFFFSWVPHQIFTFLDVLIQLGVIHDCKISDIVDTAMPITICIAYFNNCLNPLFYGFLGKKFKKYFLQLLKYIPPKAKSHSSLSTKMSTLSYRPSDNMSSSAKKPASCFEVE", "test": "Displacement of [125I]-Ang II from Angiotensin 2 type-1A receptor in rat vascular smooth muscle cells after 150 mins by gamma counting method", "method_in_brief": "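Rat vascular smooth muscle cells (passages 3–6) were seeded at 10⁶ cells/well and grown at 37 °C in 5% CO₂. Nonspecific binding was taken with 1 µM Ang II. Cells were washed three times, lysed 10 min in 0.1 M NaOH, and bound radioactivity was gamma counted.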"}, "[22]": {"test": "Terminal half life in Wistar rat lung at 10 mg/kg, po after 0.5 to 72 hrs by HPLC analysis", "format": "ADME, organism-based", "settings": "read-out: beta t1/2 (converted)", "method_in_brief": "as §2"}, "[23]": {"test": "Acute toxicity in ICR mouse assessed as mortality at 2844.40 mg/kg, ig administered daily for 2 weeks measured during compound dosing", "format": "organism-based", "settings": "in vivo, po, 2844.4 mg/kg", "method_in_brief": "as §1"}, "[24]": {"test": "Tmax in Wistar rat brain at 10 mg/kg, po after 0.5 to 72 hrs by HPLC analysis", "format": "ADME, organism-based", "method_in_brief": "as §2"}, "Spleen": {"test_system": "Spleen", "test": "AUC (0 to 72 hrs) in Wistar rat spleen at 10 mg/kg, po by HPLC analysis", "format": "ADME, organism-based", "design": "time < 72 hr, dose 10 mg/kg, route oral", "settings": "in vivo", "method_in_brief": "as §2"}, "[25]": {"test": "Elimination rate constant in Wistar rat liver at 10 mg/kg, po after 0.5 to 72 hrs by HPLC analysis", "format": "ADME, organism-based", "method_in_brief": "as §2"}, "[26]": {"test": "Acute toxicity in ICR mouse assessed as mortality at 2133.30 mg/kg, ig administered daily for 2 weeks measured during compound dosing", "format": "organism-based", "settings": "in vivo, po, 2133.3 mg/kg", "method_in_brief": "as §1"}, "[27]": {"test": "Tmax in Wistar rat kidney at 10 mg/kg, po after 0.5 to 72 hrs by HPLC analysis", "format": "ADME, organism-based", "method_in_brief": "as §2"}}, "data": [{"smiles": "CCCCc1nc(Cl)c(C(=O)O)n1Cc1ccc(-c2ccccc2-c2noc(=O)[nH]2)cc1", "values": [{"measurement": "mortality at 336 h", "setting": "[1]", "value": 10, "unit": "%"}, {"measurement": "Activity", "setting": "Mus musculus [2]", "value": "Non-toxic"}, {"measurement": "Activity", "setting": "Mus musculus [3]", "value": "Toxic"}, {"measurement": "Cmax", "setting": "[4]", "value": 10.5, "unit": "ng/g"}, {"measurement": "half-life", "setting": "[5]", "value": 18.2, "unit": "h"}, {"measurement": "AUC", "setting": "Lung", "value": 213.96, "unit": "ng·h/g"}, {"measurement": "LD50 at 336 h", "setting": "[6]", "value": 2970, "unit": "mg/kg"}, {"measurement": "Activity", "setting": "Mus musculus [7]", "value": "Non-toxic"}, {"measurement": "Activity", "setting": "Rattus norvegicus [8]", "value": "Non-toxic"}, {"measurement": "Tmax", "setting": "[9]", "value": 0.5, "unit": "h"}, {"measurement": "AUC", "setting": "Liver", "value": 260.05, "unit": "ng·h/g"}, {"measurement": "half-life", "setting": "[10]", "value": 8.74, "unit": "h"}, {"measurement": "Activity", "setting": "Rattus norvegicus [11]", "value": 41, "unit": "mmHg"}, {"measurement": "k el", "setting": "[12]", "value": "1.39e-05", "unit": "s⁻¹"}, {"measurement": "k el", "setting": "[13]", "value": "1.64e-05", "unit": "s⁻¹"}, {"measurement": "Activity", "setting": "Mus musculus [14]", "value": "Non-toxic"}, {"measurement": "Activity", "setting": "Mus musculus [15]", "value": "Non-toxic"}, {"measurement": "mortality at 336 h", "setting": "[16]", "value": 100, "unit": "%"}, {"measurement": "half-life", "setting": "[17]", "value": 9.13, "unit": "h"}, {"measurement": "Cmax", "setting": "[18]", "value": 8.84, "unit": "ng/g"}, {"measurement": "Tmax", "setting": "[19]", "value": 4, "unit": "h"}, {"measurement": "k el", "setting": "[20]", "value": "2.11e-05", "unit": "s⁻¹"}, {"measurement": "IC50", "setting": "[21]", "value": 3.16, "unit": "nM"}, {"measurement": "Ki", "setting": "[21]", "value": 2.29, "unit": "nM"}, {"measurement": "half-life", "setting": "[22]", "value": 12.4, "unit": "h"}, {"measurement": "mortality at 336 h", "setting": "[23]", "value": 40, "unit": "%"}, {"measurement": "Tmax", "setting": "[24]", "value": 2, "unit": "h"}, {"measurement": "AUC", "setting": "Spleen", "value": 275.21, "unit": "ng·h/g"}, {"measurement": "k el", "setting": "[25]", "value": "1.94e-05", "unit": "s⁻¹"}, {"measurement": "mortality at 336 h", "setting": "[26]", "value": 20, "unit": "%"}, {"measurement": "Tmax", "setting": "[27]", "value": 0.5, "unit": "h"}]}]}
